Experimental data from different studies.
Lines come from different studies, so protocols differ.
Target: Glycogen synthase kinase-3 alpha (GSK3A, Homo sapiens, UniProt P49840)

Cc1cnc(NC2CCOCC2)nc1-n1cnc(C(=O)NC(CN)c2cc(F)cc(Cl)c2)c1 (stereo not drawn) — remaining activity (enzyme activity; inhibitor; radiometric; 1 µM): 8%
CO[C@@H](C)c1c(Nc2ccc([C@@H](N(C)C(=O)C3CCS(=O)(=O)CC3)C(F)(F)F)cc2)cnc2cc(Cl)nn12 — remaining binding (cell-free assay; competition with immobilised ligand; 1 µM): 94%
COc1cc2ncnc(Nc3ccc(F)c(Cl)c3)c2cc1OCCCN1CCOCC1 — remaining signal (cell-free assay; 0.5 µM): 99.7%
O=S(=O)(Nc1cc(Sc2ncn[nH]2)c(O)c2ccccc12)c1ccc(-c2ccccc2)cc1 — remaining activity (enzyme activity; inhibitor; 1 µM): ≥ 75%
O=C(Nc1cnn(-c2csc(C(=O)NC3COC3)c2)c1)Nc1ccccc1Cl — remaining activity (enzyme activity; inhibitor; 5 µM): 97.4%
Cn1cnc(Br)c1C1=CN(c2ncnc3[nH]cnc23)CCS1 — inhibition (enzyme activity; inhibitor; radiometric; 50 nM): 14.8%
Nc1ncnc2occ(-c3ccc(NC(=O)Nc4cc(C(F)(F)F)ccc4F)cc3)c12 — remaining activity (enzyme activity; inhibitor; 20 µM): 17%
CC(C)(C)c1nc2c(s1)c1nc(N)ncc1c1ccc(NS(=O)(=O)c3c(F)cccc3F)c(F)c12 — remaining activity (enzyme activity; inhibitor; radiometric; 1 µM): 88%
O=C1Nc2ccc(Cl)cc2C1=Cc1cc(Cl)c(O)c(Cl)c1 — remaining signal (cell-free assay; 0.5 µM): 76.1%
CS(=O)(=O)N1CCCC(NC(=O)[C@H](CCC2CCCCC2)NC(=O)c2ccc(CNC(=O)c3cnc4ccccn34)cc2)C1 (stereo partly drawn) — remaining binding (cell-free assay; competition with immobilised ligand; 0.1 µM): 100%
COc1cccc2c(NCc3ccccc3)nc(-n3c(N)nc4ccccc43)nc12 — inhibition (target engagement in cells; inhibitor; chemoproteomics; 20 mM): 2%
CCN(CC)CCNC(=O)c1c(C)[nH]c(/C=C2\C(=O)Nc3ccc(F)cc32)c1C — inhibition (enzyme activity; inhibitor; 0.3 µM): 2%
O=C(N[C@H]1CCCCC/C=C\C2C[C@@]2(C(=O)O)NC(=O)[C@@H]2C[C@@H](Oc3ccncc3)CN2C1=O)OC1CCCC1 (stereo partly drawn) — remaining binding (cell-free assay; competition with immobilised ligand; 1 µM): 100%
CNc1cc(Oc2cc(C(=O)Nc3cc(N4CCN(C)CC4)cc(C(F)(F)F)c3)ccc2C)ncn1 — inhibition (target engagement in cells; inhibitor; chemoproteomics; Huh-7; 1 µM): -23.9%
CCCS(=O)(=O)Nc1ccc(F)c(C(=O)c2c[nH]c3ncc(-c4ccc(Cl)cc4)cc23)c1F — inhibition (enzyme activity; inhibitor; 1 µM): < 10%
C=CC(=O)Nc1cc(Nc2nccc(Nc3cc(Cl)c(F)cc3C(C)(C)O)n2)c(OC)cc1N1CC[C@@H](N(C)C)C1 — inhibition (enzyme activity; inhibitor; 1 µM): 0%
CNC(=O)c1cc(Oc2ccc(NC(=O)Nc3ccc(Cl)c(C(F)(F)F)c3)cc2)ccn1 — remaining signal (cell-free assay; 0.5 µM): 103%
CNC(=O)Nc1ccc2c(c1)CC[C@@]21OC(=O)N(CC(=O)N(Cc2ccc(F)cc2)[C@@H](C)C(F)(F)F)C1=O — remaining binding (cell-free assay; competition with immobilised ligand; 1 µM): 99%
Cc1ccc(C(=O)NCc2ccsc2)cc1C#Cc1cn(C(C)C)c2ncnc(N)c12 — activity vs control (enzyme activity; inhibitor; 1 µM): 91%
CN([C@@H]1CCc2c(CC(=O)O)c3cc(S(C)(=O)=O)ccc3n2C1)S(=O)(=O)c1ccc(F)cc1 — remaining binding (cell-free assay; competition with immobilised ligand; 1 µM): 100%
Cc1sc(C(=O)NC2COC2)cc1-n1cc(NC(=O)Nc2c(F)cccc2Cl)cn1 — remaining activity (enzyme activity; inhibitor; 10 µM): 128%
O=C(N1CCS(=O)(=O)CC1)N1C[C@H](c2ccc(OC(F)(F)F)cc2)C[C@H](c2nc(C3CC3)no2)C1 — remaining binding (cell-free assay; competition with immobilised ligand; 1 µM): 100%
Cc1ccc(Nc2nccc(N(C)c3ccc4c(C)n(C)nc4c3)n2)cc1S(N)(=O)=O — inhibition (enzyme activity; inhibitor; 10 µM): 48%
CS(=O)(=O)N1CCCC(NC(=O)[C@H](CCC2CCCCC2)NC(=O)c2ccc(CNc3ncnc4c3nnn4-c3ccccc3)cc2)C1 (stereo partly drawn) — remaining binding (cell-free assay; competition with immobilised ligand; 0.1 µM): 100%
CN1CC(Oc2cnc(C#N)cc2-c2ccn3nc(NC(=O)C4CC4)cc3c2)C1 — inhibition (enzyme activity; inhibitor; 1 µM): -14%
O=C(Nc1cnc(Oc2ccc(F)cc2)nc1)N1CCc2ncccc2[C@@H]1c1ccc(F)cc1 — remaining binding (cell-free assay; competition with immobilised ligand; 1 µM): 93%
COc1cc2ncnc(Nc3ccc(Oc4ccccc4)cc3C)c2cc1OC — inhibition (enzyme activity; inhibitor; 1 µM): 4%
